Data set [1] has as its system MDA-MB-231. The data set is described as follows: Downregulation of survivin expression in human MDA-MB-231 cells at 5 to 7.5 uM after 24 hrs by Western blot analysis. The format is functional, cell-based. The procedure, abridged: (§1)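 Cells were treated for 24 h. Lysates were made in RIPA buffer, and 40 μg protein was resolved on 10–15% SDS-PAGE and transferred to PVDF. Membranes were blocked with 5% milk and probed overnight at 4 °C with primary antibodies, then HRP secondaries. Detection was by ECL with β-actin as loading control. Blots represent three independent experiments.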

For data set [2], the target named is T1, Albumin (Homo sapiens, UniProt P02768). The data set is described as follows: Binding affinity to human serum albumin at 293 K at pH 7.4 by fluorescence spectra analysis. The format is ADME. The settings on record: isolated protein. Put shortly: (§2)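 Steady-state Trp fluorescence quenching of HSA (10 μM, 0.05 M phosphate pH 7.4, excitation 295 nm) by increasing compound was run at each of three temperatures. F₀/F was fitted to the Stern–Volmer equation for KSV. Binding constant Kb and n came from the modified equation log[(F₀−F)/F] = log Kb + n log[Q].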
T1 sequence (P02768 whole entry): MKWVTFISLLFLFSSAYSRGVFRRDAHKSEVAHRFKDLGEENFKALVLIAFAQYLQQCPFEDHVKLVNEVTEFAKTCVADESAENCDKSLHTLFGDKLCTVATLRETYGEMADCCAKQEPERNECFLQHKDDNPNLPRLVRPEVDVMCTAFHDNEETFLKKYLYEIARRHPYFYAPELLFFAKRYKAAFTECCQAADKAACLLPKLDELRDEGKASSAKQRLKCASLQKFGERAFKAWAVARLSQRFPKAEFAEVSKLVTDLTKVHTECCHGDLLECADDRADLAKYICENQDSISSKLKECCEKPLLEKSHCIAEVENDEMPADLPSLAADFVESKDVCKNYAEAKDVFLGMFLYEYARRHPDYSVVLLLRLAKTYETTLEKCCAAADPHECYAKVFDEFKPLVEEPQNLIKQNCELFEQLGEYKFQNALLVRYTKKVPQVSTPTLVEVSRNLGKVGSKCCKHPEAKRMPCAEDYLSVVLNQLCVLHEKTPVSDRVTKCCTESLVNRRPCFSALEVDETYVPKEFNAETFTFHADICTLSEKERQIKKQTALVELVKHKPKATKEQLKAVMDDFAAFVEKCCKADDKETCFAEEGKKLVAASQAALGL

Data set [3] concerns the target T1, Albumin. The data set is described as follows: Binding affinity to human serum albumin at 283 K at pH 7.4 by fluorescence spectra analysis. The settings on record: isolated protein. The format is ADME. Put shortly: as §2
The target of data set [4] is T1, Albumin. The data set is described as follows: Binding affinity to human serum albumin at 303 K at pH 7.4 by fluorescence spectra analysis. In kind it is ADME. The settings on record: isolated protein. The procedure, abridged: as §2
In data set [5] the test system is MDA-MB-231. The data set is described as follows: Downregulation of CDK1 expression in human MDA-MB-231 cells at 5 to 7.5 uM after 24 hrs by Western blot analysis. In kind it is functional, cell-based. Put shortly: as §1
Data set [6] deals with T1, Albumin. The data set is described as follows: Binding affinity to human serum albumin assessed as change in secondary structure up to 40 uM at pH 7.4 by circular dichroism spectra analysis. The format is ADME. The following applies: isolated protein.
For data set [7], the target named is MAP kinase p38 (Homo sapiens) (UniProt O15264+Q15759+Q16539+P53778). The data set can be described thus: Induction of p38 MAPK phosphorylation in human MDA-MB-231 cells at 5 to 7.5 uM after 24 hrs by Western blot analysis. In kind it is cell-based. The procedure, abridged: (§3)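 MDA-MB-231 cells treated 24 h, then lysed in RIPA buffer. 40 μg protein run on 10–15% SDS–PAGE and transferred to PVDF. Blocked in 5% milk, probed overnight at 4 °C with primary antibodies (phospho- and total ERK1/2, JNK, p38, cleaved caspase-3), then HRP secondary. ECL detection with β-actin as loading control. Blots representative of three experiments.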

Data set [8] concerns the target c-Jun N-terminal kinase, JNK (Homo sapiens) (UniProt P45983+P53779+P45984). The data set can be described thus: Inhibition of SAPK/JNK phosphorylation in human MDA-MB-231 cells at 5 to 7.5 uM after 24 hrs by Western blot analysis. In kind it is cell-based. Put shortly:
as §3

The target of data set [9] is Matrix metalloproteinase-9 (Homo sapiens) (UniProt P14780). The data set is described as follows: Inhibition of MMP-9 in human MDA-MB-231 cells at 1 to 5 uM after 24 hrs by gelatin zymographic method. In kind it is cell-based. The procedure, abridged:
(§4)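 MDA-MB-231 cells, 1 × 10⁵ per well, treated 24 h with 0, 1, 2.5, 5 or 7.5 μM. Conditioned medium centrifuged and equal protein loaded on 8% SDS–PAGE containing 0.1% gelatin, run at 80 V. Triton X-100 washes, then developed 20 h at 37 °C in Tris-HCl pH 7.5 with NaCl, CaCl₂ and ZnCl₂. Coomassie stain, then destain.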

Data set [10] relates to MDA-MB-231. The data set is described as follows: Downregulation of Bcl-2 expression in human MDA-MB-231 cells at 5 to 7.5 uM after 24 hrs by Western blot analysis. The format is functional, cell-based. The procedure, abridged: as §1
The test system of data set [11] is MDA-MB-231. The data set can be described thus: Downregulation of CDC25C expression in human MDA-MB-231 cells at 5 to 7.5 uM after 24 hrs by Western blot analysis. In kind it is functional, cell-based. The procedure, abridged: as §1
The target of data set [12] is Mitogen-activated protein kinase; ERK1/ERK2 (Homo sapiens) (UniProt P27361+P28482). The data set is described as follows: Inhibition of ERK1/2 phosphorylation in human MDA-MB-231 cells at 5 to 7.5 uM after 24 hrs by Western blot analysis. In kind it is cell-based. The procedure, abridged: as §3
Mitogen-activated protein kinase; ERK1/ERK2 (Homo sapiens), sequence (P27361 whole entry, looked up): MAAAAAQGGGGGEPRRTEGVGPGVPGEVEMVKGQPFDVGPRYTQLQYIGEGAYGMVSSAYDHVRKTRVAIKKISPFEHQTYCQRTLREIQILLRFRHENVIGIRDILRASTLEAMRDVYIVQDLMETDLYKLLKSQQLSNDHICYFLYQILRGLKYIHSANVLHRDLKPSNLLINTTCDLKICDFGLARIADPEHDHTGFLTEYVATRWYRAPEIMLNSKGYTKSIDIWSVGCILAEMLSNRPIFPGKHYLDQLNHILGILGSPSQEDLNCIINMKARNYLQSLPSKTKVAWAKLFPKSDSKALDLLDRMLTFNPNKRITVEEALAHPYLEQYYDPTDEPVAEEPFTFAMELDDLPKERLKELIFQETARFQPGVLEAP
Mitogen-activated protein kinase; ERK1/ERK2 (Homo sapiens), sequence (P28482 whole entry, looked up): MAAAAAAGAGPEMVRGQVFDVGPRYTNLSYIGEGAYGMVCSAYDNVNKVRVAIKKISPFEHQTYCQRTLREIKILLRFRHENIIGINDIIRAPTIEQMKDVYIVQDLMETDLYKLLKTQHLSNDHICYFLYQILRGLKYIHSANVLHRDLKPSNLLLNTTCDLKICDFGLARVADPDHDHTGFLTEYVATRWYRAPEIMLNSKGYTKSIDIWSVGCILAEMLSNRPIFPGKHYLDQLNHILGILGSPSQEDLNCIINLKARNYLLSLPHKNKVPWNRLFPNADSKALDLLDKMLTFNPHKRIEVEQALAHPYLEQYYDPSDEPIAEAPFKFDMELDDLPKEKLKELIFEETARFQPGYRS
The subject of data set [13] is MDA-MB-231. The data set can be described thus: Downregulation of Bcl-XL expression in human MDA-MB-231 cells at 5 to 7.5 uM after 24 hrs by Western blot analysis. In kind it is functional, cell-based. Put shortly:
as §1

The subject of data set [14] is MDA-MB-231. The data set is described as follows: Antiinvasive activity against human MDA-MB-231 cells at 1 uM after 48 hrs by transwell assay. The format is functional, cell-based. The procedure, abridged:
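Matrigel (growth factor reduced, diluted in serum-free medium) coated on 8 μm pore polycarbonate transwell membranes, set 2 h at 37 °C. 30 000 cells/well seeded in RPMI-1640 with 1% FBS plus compound; lower chamber had 10% FBS as chemoattractant. After 48 h, non-invaded cells were swabbed off and invaded cells were methanol-fixed and stained with 0.1% crystal violet. At least 10 random fields were counted and expressed versus control.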

For data set [15], the target named is 72 kDa type IV collagenase (Homo sapiens) (UniProt P08253). The data set can be described thus: Inhibition of MMP-2 in human MDA-MB-231 cells at 1 to 5 uM after 24 hrs by gelatin zymographic method. The format is cell-based. The procedure, abridged:
as §4

Data set [16] concerns the target T1, Albumin. The data set is described as follows: Binding affinity to human serum albumin at 2 to 50 uM at pH 7.4 by spectroscopic analysis. The format is ADME. The settings on record: isolated protein, pH 7.4, 50 µM. Put shortly:
(§5)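 Fatty-acid-free HSA (10 μM) in 0.05 M phosphate buffer pH 7.4 was titrated with compound from 0 to 50 μM. Trp emission was excited at 295 nm and quenching was monitored. Data were fitted to the Stern–Volmer equation and a modified log[(F₀−F)/F] versus log[Q] plot, giving Kb and n from intercept and slope.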

The target of data set [17] is T1, Albumin. The data set can be described thus: Binding affinity to human serum albumin at 2 to 50 uM at pH 7.4 by fluorescence spectra analysis. In kind it is ADME. The following applies: isolated protein, pH 7.4, 50 µM. The procedure, abridged:
as §5

In data set [18] the test system is MDA-MB-231. The data set can be described thus: Downregulation of cyclin B expression in human MDA-MB-231 cells at 5 to 7.5 uM after 24 hrs by Western blot analysis. The format is functional, cell-based. The procedure, abridged: as §1
For data set [19], the system named is MDA-MB-231. The data set can be described thus: Antimigratory activity against human MDA-MB-231 cells at 2.5 to 5 uM after 12 to 24 hrs by wound healing assay. In kind it is functional, cell-based. Put shortly:
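2 × 10⁵ cells were plated in six-well plates and scratched with a 200 μL tip. Debris was removed, then cells were treated (0, 1, 2.5, 5, 7.5 μM; or 0–5 μM). The wound was photographed at 0, 12 and 24 h under 100× phase contrast. Area was measured as percent wound closure versus control. Three independent experiments, mean ± SEM.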

Data set [20] concerns MDA-MB-231. The data set can be described thus: Upregulation of cleaved caspase-3 expression in human MDA-MB-231 cells at 5 to 7.5 uM after 24 hrs by Western blot analysis. In kind it is functional, cell-based. Put shortly:
as §3

The source made the active and inactive calls. The calls are words filed in the database; no cut-off is given here.

Matrix metalloproteinase-9 (Homo sapiens), sequence (P14780 whole entry): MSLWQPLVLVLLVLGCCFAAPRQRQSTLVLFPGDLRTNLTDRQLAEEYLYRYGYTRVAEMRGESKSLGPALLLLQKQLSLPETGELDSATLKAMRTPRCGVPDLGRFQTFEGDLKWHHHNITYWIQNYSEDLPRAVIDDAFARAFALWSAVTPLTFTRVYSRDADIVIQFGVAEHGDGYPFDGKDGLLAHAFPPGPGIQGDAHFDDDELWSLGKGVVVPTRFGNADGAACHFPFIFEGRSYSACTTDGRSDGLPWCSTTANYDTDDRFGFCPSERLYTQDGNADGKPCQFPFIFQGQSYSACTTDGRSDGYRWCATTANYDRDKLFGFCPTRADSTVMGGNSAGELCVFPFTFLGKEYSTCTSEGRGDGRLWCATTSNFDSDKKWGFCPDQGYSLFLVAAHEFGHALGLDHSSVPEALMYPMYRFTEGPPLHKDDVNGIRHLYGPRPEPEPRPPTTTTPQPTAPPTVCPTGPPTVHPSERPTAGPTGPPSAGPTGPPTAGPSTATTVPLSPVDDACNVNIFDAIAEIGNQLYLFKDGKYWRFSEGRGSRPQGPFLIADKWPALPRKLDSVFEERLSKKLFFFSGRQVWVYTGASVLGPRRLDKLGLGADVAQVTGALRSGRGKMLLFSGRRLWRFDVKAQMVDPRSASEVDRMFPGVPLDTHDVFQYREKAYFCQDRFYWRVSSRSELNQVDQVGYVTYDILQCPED
72 kDa type IV collagenase (Homo sapiens), sequence (P08253 110-660 limits assumed): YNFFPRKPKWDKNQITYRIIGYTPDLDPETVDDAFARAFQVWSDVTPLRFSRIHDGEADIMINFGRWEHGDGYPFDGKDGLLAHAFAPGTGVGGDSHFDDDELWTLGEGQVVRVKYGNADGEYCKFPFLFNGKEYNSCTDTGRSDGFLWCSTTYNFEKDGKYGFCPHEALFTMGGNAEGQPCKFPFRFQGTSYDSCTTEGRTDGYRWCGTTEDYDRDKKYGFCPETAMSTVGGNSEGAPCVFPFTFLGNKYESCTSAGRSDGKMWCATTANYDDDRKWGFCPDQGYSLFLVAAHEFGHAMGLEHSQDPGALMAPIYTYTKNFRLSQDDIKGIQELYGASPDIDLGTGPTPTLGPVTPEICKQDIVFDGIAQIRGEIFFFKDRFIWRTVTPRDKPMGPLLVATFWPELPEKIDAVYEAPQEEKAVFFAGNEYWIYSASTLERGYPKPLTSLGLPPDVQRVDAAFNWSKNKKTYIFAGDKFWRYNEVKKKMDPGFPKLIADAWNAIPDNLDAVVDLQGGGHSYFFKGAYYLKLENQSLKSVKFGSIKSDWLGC

Consider `COC(=O)c1cc2c3ccccc3[nH]c2c2cn(-c3ccc(F)cc3Cl)c[n+]12.[Cl-]`, for which the result in [1], in data set [5], in data set [7], in data set [10], in data set [11] and in [13] was Active. Also, the result in data set [14], in [18], in data set [19] and in [20] was Active. Moreover, the Kb in data set [2] stood at 8.91 ×10⁴ L/mol; in data set [3], 9.77 ×10⁴ L/mol; in data set [4], 7.94 ×10⁴ L/mol. For the same molecule, the Activity entry is given as “Not Active” in data set [6], “Active” in [16] and “Active” in data set [17]. Besides, the inhibition entry in data set [8], in data set [9], in data set [12] and in data set [15] was “Active” in each case.

The values above are taken from ChEMBL document CHEMBL3425411, “Synthesis of β-Carboline-Based N-Heterocyclic Carbenes and Their Antiproliferative and Antimetastatic Activities against Human Breast Cancer Cells” (J Med Chem, 2015).
